What is called MIC is the smallest concentration in the dilution series that meets the test's criterion for growth inhibition. Lower therefore signals greater potency.

The test system of assay [1] is Staphylococcus aureus. Briefly: Antibacterial activity against Staphylococcus aureus NCTC 7447 at 1 mg/mL […] by agar diffusion assay. As to conditions: read-out: DIZ. Format: functional. (In general: A growth-free zone around the sample is the usual read-out of agar diffusion tests.)
In assay [2] the test system is Penicillium chrysogenum. Kind of assay: Antifungal activity against Penicillium chrysogenum Thom AUCC 530 at 1 mg/mL after 48 hrs by agar diffusion assay. Format: functional. As to conditions: Thom AUCC 530, 48 h, read-out: DIZ. In a few lines: (§1)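 Fungi were grown on Czapek's–Dox agar and assayed by agar diffusion. Test solution was 1 mg mL-1 in DMF, with DMF as negative control. After 48 h incubation, the inhibition zone diameter was measured in mm.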

The test system of assay [3] is Bacillus cereus. Kind of assay: Antibacterial activity against Bacillus cereus ATCC 14579 after 24 hrs by agar diffusion assay. The assay is classed as functional. The settings on record: ATCC 14579, 24 h.
In assay [4] the test system is Serratia marcescens. Kind of assay: Antibacterial activity against Serratia marcescens IMRU 70 at 1 mg/mL […] by agar diffusion assay. Format: functional. The settings on record: read-out: DIZ.
Assay [5] has as its system Proteus mirabilis. Briefly: Antibacterial activity against Proteus mirabilis NCT 289 at 1 mg/mL […] by agar diffusion assay. Format: functional. As to conditions: read-out: DIZ.
Assay [6] relates to Bacillus cereus. Kind of assay: Antibacterial activity against Bacillus cereus ATCC 14579 at 1 mg/mL […] by agar diffusion assay. The assay is classed as functional. The settings on record: read-out: DIZ.
The subject of assay [7] is Aspergillus ochraceus. Briefly: Antifungal activity against Aspergillus ochraceus Wilhelm AUCC 230 at 1 mg/mL after 48 hrs by agar diffusion assay. Format: functional. As to conditions: Wilhelm AUCC 230, 48 h, read-out: DIZ. Summed up: as §1
For assay [8], the system named is Penicillium chrysogenum. Kind of assay: Antifungal activity against Penicillium chrysogenum Thom AUCC 530 after 48 hrs by agar diffusion assay. Format: functional. As to conditions: Thom AUCC 530, 48 h.
Assay [9] concerns Aspergillus ochraceus. Kind of assay: Antifungal activity against Aspergillus ochraceus Wilhelm AUCC 230 at 25 ug/mL after 24 hrs by agar diffusion assay. The assay is classed as functional. As to conditions: Wilhelm AUCC 230, 24 h, read-out: DIZ.
For assay [10], the system named is Proteus mirabilis. Briefly: Antibacterial activity against Proteus mirabilis NCT 289 at 25 ug/mL […] by agar diffusion assay. The assay is classed as functional. As to conditions: read-out: DIZ.
Assay [11] concerns Bacillus cereus. Kind of assay: Antibacterial activity against Bacillus cereus ATCC 14579 at 25 ug/mL […] by agar diffusion assay. The assay is classed as functional. The settings on record: read-out: DIZ.
Assay [12] concerns Staphylococcus aureus. Kind of assay: Antibacterial activity against Staphylococcus aureus NCTC 7447 at 25 ug/mL […] by agar diffusion assay. The assay is classed as functional. The settings on record: read-out: DIZ.
Assay [13] has as its system Penicillium chrysogenum. Kind of assay: Antifungal activity against Penicillium chrysogenum Thom AUCC 530 at 25 ug/mL after 24 hrs by agar diffusion assay. Format: functional. The settings on record: Thom AUCC 530, 24 h, read-out: DIZ.
For assay [14], the system named is Serratia marcescens. Briefly: Antibacterial activity against Serratia marcescens IMRU 70 at 25 ug/mL […] by agar diffusion assay. Format: functional. As to conditions: read-out: DIZ.
The test system of assay [15] is Aspergillus ochraceus. Kind of assay: Antifungal activity against Aspergillus ochraceus Wilhelm AUCC 230 at 30 ug/mL after 48 hrs by agar diffusion assay. The assay is classed as functional, organism-based.
In assay [16] the test system is Penicillium chrysogenum. Briefly: Antifungal activity against Penicillium chrysogenum Thom AUCC 530 at 30 ug/mL after 48 hrs by agar diffusion assay. The assay is classed as functional, organism-based. In a few lines:
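Agar-diffusion assay on Czapek's–Dox agar inoculated with the fungal culture. Test solutions were 1 mg mL-1 in DMF, with DMF as the negative control and Mycostatine (30 µg mL-1) as the reference drug. Plates were incubated for 48 h, and the inhibition zone diameter was measured in mm.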

For `N#CC(C#N)=C1SC(=S)N(c2ccc(S(N)(=O)=O)cc2)C1=O`, the zone of inhibition at 1000 µg/mL is 15 mm in the assay on Staphylococcus aureus [1]; 14 mm in the assay with Penicillium chrysogenum [2]; 24 mm in the assay with Serratia marcescens [4]; 18 mm in the assay on Proteus mirabilis [5]; 32 mm with Bacillus cereus [6]; 14 mm with Aspergillus ochraceus [7]. The MIC against Bacillus cereus [3] was < 50 µg/mL.
`CN(C)/C=N/S(=O)(=O)c1ccc(N2C(=O)/C(=C\N(C)C)SC2=S)cc1`: the zone of inhibition at 1000 µg/mL with Staphylococcus aureus [1] was found to be 16 mm; with Penicillium chrysogenum [2], 16 mm; in the assay on Serratia marcescens [4], 12 mm; in the assay with Proteus mirabilis [5] it was 20 mm; with Bacillus cereus [6] it was 15 mm; in the assay on Aspergillus ochraceus [7], 16 mm.
Regarding `COc1ccc(/C=C2\SC(=S)N(c3ccc(S(=O)(=O)c4ccc(N5C(=O)/C(=C/c6ccc(OC)cc6)SC5=S)cc4)cc3)C2=O)cc1`, the zone of inhibition at 1000 µg/mL came to 17 mm in the assay on Staphylococcus aureus [1]; 11 mm in the assay on Penicillium chrysogenum [2]; 13 mm with Serratia marcescens [4]; 25 mm with Proteus mirabilis [5]; 16 mm with Bacillus cereus [6]; 11 mm with Aspergillus ochraceus [7].
For the molecule `COc1ccc(/C=C2/SC(=S)N(c3ccc(S(N)(=O)=O)cc3)C2=O)cc1`, the zone of inhibition at 1000 µg/mL in the assay on Staphylococcus aureus [1] was 27 mm; in the assay on Penicillium chrysogenum [2], 17 mm; with Serratia marcescens [4] it was 15 mm; with Proteus mirabilis [5], 19 mm; with Bacillus cereus [6], 10 mm; in the assay on Aspergillus ochraceus [7] it was 19 mm.
Turning to `Cc1ccc(/C=C2/SC(=S)N(c3ccc(S(N)(=O)=O)cc3)C2=O)cc1`, the zone of inhibition at 1000 µg/mL in the assay on Staphylococcus aureus [1] turned out to be 14 mm; with Penicillium chrysogenum [2], 10 mm; with Serratia marcescens [4] it was 18 mm; with Proteus mirabilis [5], 17 mm; with Bacillus cereus [6], 34 mm; in the assay on Aspergillus ochraceus [7], 14 mm. Besides, in the assay on Bacillus cereus [3], the MIC was < 50 µg/mL.
`O=C1CSC(=S)N1c1ccc(S(=O)(=O)Nc2ncccn2)cc1`: the MIC in the assay with Penicillium chrysogenum [8] was < 50 µg/mL. Besides, the zone of inhibition at 1000 µg/mL with Staphylococcus aureus [1] stood at 18 mm; with Penicillium chrysogenum [2], 35 mm; in the assay on Serratia marcescens [4] it was 22 mm; in the assay with Proteus mirabilis [5], 19 mm; in the assay on Bacillus cereus [6] it was 16 mm; in the assay on Aspergillus ochraceus [7] it was 15 mm.
For `NS(=O)(=O)c1ccc(N2C(=O)CSC2=S)cc1`, the zone of inhibition at 1000 µg/mL came to 28 mm with Staphylococcus aureus [1]; 16 mm in the assay on Penicillium chrysogenum [2]; 20 mm with Serratia marcescens [4]; 24 mm in the assay with Proteus mirabilis [5]; 13 mm in the assay on Bacillus cereus [6]; 18 mm in the assay on Aspergillus ochraceus [7].
In the case of `O=C1CSC(=S)N1c1ccc(S(=O)(=O)c2ccc(N3C(=O)CSC3=S)cc2)cc1`, the zone of inhibition at 1000 µg/mL turned out to be 15 mm in the assay on Staphylococcus aureus [1]; 12 mm in the assay with Penicillium chrysogenum [2]; 10 mm in the assay on Serratia marcescens [4]; 24 mm with Proteus mirabilis [5]; 13 mm in the assay with Bacillus cereus [6]; 26 mm in the assay on Aspergillus ochraceus [7].
On to `NS(=O)(=O)c1ccc(N2C(=O)/C(=C\c3ccc(/C=C4/SC(=S)N(c5ccc(S(N)(=O)=O)cc5)C4=O)cc3)SC2=S)cc1`, for which the zone of inhibition at 1000 µg/mL in the assay with Staphylococcus aureus [1] was found to be 13 mm; in the assay on Penicillium chrysogenum [2] it was 15 mm; in the assay on Serratia marcescens [4] it was 19 mm; in the assay with Proteus mirabilis [5], 22 mm; in the assay on Bacillus cereus [6], 33 mm; in the assay with Aspergillus ochraceus [7] it was 16 mm. Besides, the MIC with Bacillus cereus [3] was < 50 µg/mL.
As to `CC1(C)S[C@@H]2[C@H](NC(=O)[C@H](N)c3ccccc3)C(=O)N2[C@H]1C(=O)O` [AMPICILLIN], the zone of inhibition at 25 µg/mL in the assay with Aspergillus ochraceus [9] worked out at 10 mm; in the assay with Proteus mirabilis [10], 40 mm; in the assay with Bacillus cereus [11], 43 mm; in the assay with Staphylococcus aureus [12] it was 40 mm; in the assay with Penicillium chrysogenum [13], 16 mm; with Serratia marcescens [14], 40 mm.
Regarding `CCO/C=C1/SC(=S)N(c2ccc(S(N)(=O)=O)cc2)C1=O`, the zone of inhibition at 1000 µg/mL in the assay with Staphylococcus aureus [1] came to 25 mm; in the assay on Penicillium chrysogenum [2], 18 mm; in the assay with Serratia marcescens [4], 23 mm; in the assay on Proteus mirabilis [5] it was 23 mm; with Bacillus cereus [6], 12 mm; in the assay on Aspergillus ochraceus [7], 12 mm.
Take NYSTATIN: the inhibition zone (IZ) amounted to 40 mm in the assay on Aspergillus ochraceus [15] and 43 mm in the assay on Penicillium chrysogenum [16].

(Values after ChEMBL document CHEMBL1154098, “Synthesis, characterization and in vitro antimicrobial activity of novel 2-thioxo-4-thiazolidinones and 4,4'-bis(2-thioxo-4-thiazolidinone-3-yl)diphenylsulfones” (2009).)
